Experimental data taken from ChEMBL document CHEMBL3627607, “A Novel Pyrazolopyridine with in Vivo Activity in Plasmodium berghei- and Plasmodium falciparum-Infected Mouse Models from Structure-Activity Relationship Studies around the Core of Recently Identified Antimalarial Imidazopyridazines” (J Med Chem, 2015).

Tests used:
Blood [1] = assay: Drug level in rat blood treated with 5-(3-(Cyclopropylsulfonyl)phenyl)-3-(4-(methylsulfinyl)-phenyl)pyrazolo[1,5-a]pyridine at 20 mg/kg, po and 5 mg/kg, iv by LC-MS/MS analysis; format: ADME, organism-based; conditions: in vivo
How it was run: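 Metabolites identified by LC-ESI-MS/MS in blood samples from the rat PK study (oral and intravenous dosing).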

[2] = Oral bioavailability in rat at 10 mg/kg; format: ADME, organism-based; conditions: in vivo
[3] = Tmax in Plasmodium falciparum 3D7 infected in non-myelodepleted NOD-SCID IL2Rgammanull mouse engrafted with human erythrocytes at 10 mg/kg, po; format: ADME, organism-based; conditions: in vivo
How it was run: (§1)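 Humanized NSG mice infected with P. falciparum received one oral dose per day for 4 consecutive days. Blood was sampled for exposure, with levels of both parent and its main active metabolite measured. Tmax was taken from the blood concentration–time profile after oral dosing.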

[4] = AUC (0 to 23 hrs) in Plasmodium falciparum 3D7 infected in non-myelodepleted NOD-SCID IL2Rgammanull mouse engrafted with human erythrocytes at 30 mg/kg, po; format: ADME, organism-based; design: dose 30 mg/kg, time < 23 hr, route oral; conditions: in vivo
How it was run: (§2)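 Engrafted NSG (scid IL2Rgc null) mice infected with P. falciparum were given one oral dose per day for four days. Blood was sampled to measure parent and its sulfone metabolite.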

[5] = Drug level in mouse blood at 50 mg/kg, po after 4 hrs; format: ADME, organism-based; conditions: read-out: Drug uptake
How it was run: (§3)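 Snapshot whole-blood levels of parent and its sulfone metabolite at 1, 4 and 24 h after the first 50 mg/kg oral dose. Samples came from the P. berghei-infected efficacy mice, dosed in HPMC suspension vehicle.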

[6] = Cmax in Plasmodium falciparum 3D7 infected in non-myelodepleted NOD-SCID IL2Rgammanull mouse engrafted with human erythrocytes at 1.5 mg/kg, po; format: ADME, organism-based; design: dose 1.5 mg/kg, route oral; conditions: in vivo; how it was run: as §2
[7] = Cmax in Plasmodium falciparum 3D7 infected in non-myelodepleted NOD-SCID IL2Rgammanull mouse engrafted with human erythrocytes at 10 mg/kg, po; format: ADME, organism-based; design: dose 10 mg/kg, route oral; conditions: in vivo; how it was run: as §2
Blood [8] = assay: Drug level in mouse blood at 50 mg/kg, po after 24 hrs; format: ADME, organism-based; conditions: in vivo, 24 h, BLD = below limit of detection; how it was run: as §3
[9] = AUC (0 to 8 hrs) in Plasmodium falciparum 3D7 infected in non-myelodepleted NOD-SCID IL2Rgammanull mouse engrafted with human erythrocytes at 0.1 mg/kg, po; format: ADME, organism-based; design: time < 8 hr, dose 0.1 mg/kg, route oral; conditions: in vivo; how it was run: as §2
Plasmodium berghei [10] = assay: Antiplasmodial activity against Plasmodium berghei ANKA expressing GFP infected in mouse assessed as means survival days at 50 mg/kg, po qd for 4 days; format: functional
How it was run: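 Mice (n = 3) infected with GFP-transfected P. berghei ANKA. Compounds dissolved or suspended in HPMC vehicle (0.5% w/v hydroxypropylmethylcellulose, 0.5% v/v benzyl alcohol, 0.4% v/v Tween 80, 0.9% w/v NaCl in water). Dosed orally 4, 24, 48 and 72 h after infection. Parasitemia read by flow cytometry (detection limit 0.1%). Survival recorded as mean survival time in days.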

Liver microsome [11] = assay: Metabolic stability of the compound in rat liver microsomes assessed as compound remaining at 0.1 uM after 30 mins by LC-MS/MS analysis; format: ADME; conditions: 0.5 h
[12] = Cmax in Plasmodium falciparum 3D7 infected in non-myelodepleted NOD-SCID IL2Rgammanull mouse engrafted with human erythrocytes at 0.1 mg/kg, po; format: ADME, organism-based; design: dose 0.1 mg/kg, route oral; conditions: in vivo; how it was run: as §2
[13] = Cmax in Plasmodium falciparum 3D7 infected in non-myelodepleted NOD-SCID IL2Rgammanull mouse engrafted with human erythrocytes at 0.5 mg/kg, po; format: ADME, organism-based; design: dose 0.5 mg/kg, route oral; conditions: in vivo; how it was run: as §2
[14] = Tmax in Plasmodium falciparum 3D7 infected in non-myelodepleted NOD-SCID IL2Rgammanull mouse engrafted with human erythrocytes at 30 mg/kg, po; format: ADME, organism-based; conditions: in vivo; how it was run: as §1
[15] = AUC (0 to 23 hrs) in Plasmodium falciparum 3D7 infected in non-myelodepleted NOD-SCID IL2Rgammanull mouse engrafted with human erythrocytes at 10 mg/kg, po; format: ADME, organism-based; design: dose 10 mg/kg, time < 23 hr, route oral; conditions: in vivo; how it was run: as §2
[16] = Half life in rat at 3 mg/kg, iv; format: ADME, organism-based; conditions: in vivo
[17] = Half life in rat at 10 mg/kg, po; format: ADME, organism-based; conditions: in vivo
Plasmodium falciparum [18] = assay: Antiplasmodial activity against drug sensitive Plasmodium falciparum NF54 infected in human erythrocytes after 48 hrs by [3H]-hypoxanthine incorporation assay; format: functional, organism-based
[19] = AUC (0 to 23 hrs) in Plasmodium falciparum 3D7 infected in non-myelodepleted NOD-SCID IL2Rgammanull mouse engrafted with human erythrocytes at 1.5 mg/kg, po; format: ADME, organism-based; design: time < 23 hr, dose 1.5 mg/kg, route oral; conditions: in vivo; how it was run: as §2
[20] = AUC (0 to 23 hrs) in Plasmodium falciparum 3D7 infected in non-myelodepleted NOD-SCID IL2Rgammanull mouse engrafted with human erythrocytes at 0.5 mg/kg, po; format: ADME, organism-based; design: time < 23 hr, dose 0.5 mg/kg, route oral; conditions: in vivo; how it was run: as §2
[21] = Plasma clearance in rat at 3 mg/kg, iv; format: ADME, organism-based
[22] = Metabolic stability of the compound in mouse liver microsomes assessed as compound remaining at 0.1 uM after 30 mins by LC-MS/MS analysis; format: ADME; conditions: 0.5 h
[23] = Tmax in Plasmodium falciparum 3D7 infected in non-myelodepleted NOD-SCID IL2Rgammanull mouse engrafted with human erythrocytes at 0.1 mg/kg, po; format: ADME, organism-based; conditions: in vivo; how it was run: as §2
[24] = Drug level in mouse blood at 50 mg/kg, po after 1 hr; format: ADME, organism-based; conditions: read-out: Drug uptake; how it was run: as §3
Liver microsome [25] = assay: Drug level in rat liver microsomes treated with 5-(3-(Cyclopropylsulfonyl)phenyl)-3-(4-(methylsulfinyl)-phenyl)pyrazolo[1,5-a]pyridine at 10 uM after 1 hr by LC-MS/MS analysis; format: ADME
How it was run: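 Metabolites identified by LC-ESI-MS/MS after in vitro incubation with rat liver microsomes.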

[26] = Volume of distribution in rat at 3 mg/kg, iv; format: ADME, organism-based; conditions: in vivo
[27] = Cmax in Plasmodium falciparum 3D7 infected in non-myelodepleted NOD-SCID IL2Rgammanull mouse engrafted with human erythrocytes at 30 mg/kg, po; format: ADME, organism-based; design: dose 30 mg/kg, route oral; conditions: in vivo; how it was run: as §2
Liver microsome [28] = assay: Metabolic stability of the compound in human liver microsomes assessed as compound remaining at 0.1 uM after 30 mins by LC-MS/MS analysis; format: ADME; conditions: 0.5 h
[29] = Tmax in Plasmodium falciparum 3D7 infected in non-myelodepleted NOD-SCID IL2Rgammanull mouse engrafted with human erythrocytes at 0.5 mg/kg, po; format: ADME, organism-based; conditions: in vivo; how it was run: as §1
Plasmodium falciparum [30] = assay: Antiplasmodial activity against multidrug resistant Plasmodium falciparum K1 infected in human erythrocytes after 48 hrs by [3H]-hypoxanthine incorporation assay; format: functional, organism-based
Plasmodium berghei [31] = assay: Antiplasmodial activity against Plasmodium berghei ANKA expressing GFP infected in mouse assessed as reduction of parasitemia level at 50 mg/kg, po qd for 4 days measured on day 4 post last dose by flow cytometric analysis relative to control; format: functional; design: scale not given: the % may be the effect or the level left
How it was run: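 Mice (n = 3) infected with GFP-transfected P. berghei ANKA. Test agents were suspended in HPMC vehicle (0.5% w/v hydroxypropylmethylcellulose, 0.5% v/v benzyl alcohol, 0.4% v/v Tween 80, 0.9% w/v NaCl in water). Dosed orally at 4, 24, 48 and 72 h post-infection. Parasitemia read by flow cytometry on day 4 (96 h), detection limit 0.1%. Activity = control-minus-treated mean % parasitemia, relative to control.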

[32] = Tmax in Plasmodium falciparum 3D7 infected in non-myelodepleted NOD-SCID IL2Rgammanull mouse engrafted with human erythrocytes at 1.5 mg/kg, po; format: ADME, organism-based; conditions: in vivo; how it was run: as §1
Plasmodium berghei [33] = assay: Antiplasmodial activity against sporozoite stage of Plasmodium berghei expressing luciferase infected in human HepG2-A16-CD81EGFP cells preincubated with cells for 18 hrs followed by protozoal infection measured after 48 hrs by bioluminescence assay; format: functional, organism-based
How it was run: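 HepG2 cells were pretreated 18 h with compound, then infected with freshly dissected luciferase-expressing P. berghei sporozoites. After a further 48 h with compound, viability of exoerythrocytic forms and of HepG2 host cells was read by bioluminescence.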

For `CS(=O)(=O)c1ccc(-c2cnn3ccc(-c4cccc(S(=O)(=O)C5CC5)c4)cc23)cc1`, the Drug metabolism (Blood [1]) was “metabolite_detected”, the bioavailability [2] was 61% and the Tmax [3] was 4 h. The AUC(0-t) at 23 h [4] was 78300 ng·h/mL, the concentration at 4 h [5] was 1060 nM and the Cmax [6] was 467 ng/mL. For the same molecule, the Cmax [7] was 2600 ng/mL, the Drug uptake (Blood [8]) was “BLD” and the AUC(0-t) at 8 h [9] was 139 ng·h/mL. The MSD (Plasmodium berghei [10]) was 7 days, the Stability (Liver microsome [11]) was “Stable” and the Cmax [12] was 25 ng/mL. For the same molecule, the Cmax [13] was 106 ng/mL, the Tmax [14] was 8 h and the AUC(0-t) at 23 h [15] was 24800 ng·h/mL. For the same molecule, the half-life [16] was 2.7 h, the half-life [17] was 5.7 h and the IC50 (Plasmodium falciparum [18]) was 2.7 nM. The AUC(0-t) at 23 h [19] was 3200 ng·h/mL, the AUC(0-t) at 23 h [20] was 1010 ng·h/mL and the clearance [21] was 3.5 mL/min/kg. The Stability [22] was “Stable”, the Tmax [23] was 2 h and the concentration at 1 h [24] was 697 nM. For the same molecule, the Drug metabolism (Liver microsome [25]) was “metabolite_detected”, the Vd [26] was 0.8 L/kg and the Cmax [27] was 7430 ng/mL. For the same molecule, the Stability (Liver microsome [28]) was “Stable”, the Tmax [29] was 2 h and the IC50 (Plasmodium falciparum [30]) was 2.4 nM. The Activity (Plasmodium berghei [31]) was 71%, the Tmax [32] was 2 h and the IC50 (Plasmodium berghei [33]) was 20 nM.
